Active and inactive are the calls of the source.
Tests used:
SGBS [1] = test: Upregulation of CD36 gene expression in human preadipocyte derived from Simpson-Golabi-Behmel syndrome (SGBS) patient at 25 uM measured for 12 days by qRT-PCR analysis; type: functional, cell-based
Method in brief: (§1)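 SGBS cells were differentiated with serum-free induction medium containing 25 μM test agent, 2 μM rosiglitazone or 0.1% DMSO from day 0. IBMX and dexamethasone were removed on day 4 and medium was renewed on day 8. RNA was taken on days 0, 4, 8 and 12 for qPCR, normalized to TBP and to day 0. At least three biological replicates in duplicate, two-way ANOVA with Bonferroni.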

SGBS [2] = test: Induction of adipocyte differentiation in human preadipocyte derived from Simpson-Golabi-Behmel syndrome (SGBS) patient assessed as lipid accumulation at 25 uM measured for 12 days by Oil red O staining based microscopic analysis; type: functional, cell-based
Method in brief: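 Differentiation of SGBS preadipocytes was started in serum-free medium with transferrin, insulin, T3, hydrocortisol, IBMX and dexamethasone, plus 25 μM test agent, 2 μM rosiglitazone or 0.1% DMSO. On day 4 medium was switched to lack IBMX and dexamethasone, and it was renewed on day 8. Cells were fixed with 4% PFA and stained with 0.3% Oil Red O on days 0, 4, 8 and 12, then photographed.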

[3] = biological target: T1, Peroxisome proliferator-activated receptor alpha (Mus musculus) (UniProt P23204); test: Agonist activity at PPARalpha in C57BL/6N mouse primary hepatocytes assessed as SREBF1 mRNA expression at 50 uM measured after 18 hrs by qRT-PCR analysis; type: cell-based
T1 sequence (whole entry): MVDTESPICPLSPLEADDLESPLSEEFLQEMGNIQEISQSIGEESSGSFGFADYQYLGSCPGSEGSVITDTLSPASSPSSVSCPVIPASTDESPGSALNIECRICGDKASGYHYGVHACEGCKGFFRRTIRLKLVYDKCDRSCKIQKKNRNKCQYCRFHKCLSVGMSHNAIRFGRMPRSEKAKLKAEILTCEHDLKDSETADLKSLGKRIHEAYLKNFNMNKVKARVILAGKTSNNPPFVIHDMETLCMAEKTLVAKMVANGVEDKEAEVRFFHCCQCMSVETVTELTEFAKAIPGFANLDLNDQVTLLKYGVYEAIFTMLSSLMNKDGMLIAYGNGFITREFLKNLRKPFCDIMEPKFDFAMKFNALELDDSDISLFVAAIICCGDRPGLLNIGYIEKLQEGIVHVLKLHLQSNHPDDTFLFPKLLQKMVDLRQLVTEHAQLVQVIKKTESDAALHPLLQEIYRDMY
Method in brief: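 Treatment for 18 h at 50 μM (or 1 μM for the 1 μM agents), DMSO vehicle. Harvested for qPCR. mRNA normalized to TBP by the comparative threshold method, expressed relative to DMSO control. Two biological replicates run in duplicate, mean ± SEM. Primary hepatocytes came from male C57BL/6N mice aged 7–8 weeks, isolated by portal-vein perfusion and digestion, seeded on collagen I and used on day 2. HuH-7 cells were kept in DMEM with 10% FBS and ITS.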

[4] = biological target: T2, Peroxisome proliferator-activated receptor alpha (Homo sapiens) (UniProt Q07869); test: Agonist activity at full length human FLAG-tagged GAL4-DBD fused PPARalpha LBD (168 to 468 residues) expressed in COS1 cells at 25 to 50 uM measured after 18 hrs by dual luciferase reporter gene assay relative to pirinixic acid; type: cell-based
T2 sequence (whole entry): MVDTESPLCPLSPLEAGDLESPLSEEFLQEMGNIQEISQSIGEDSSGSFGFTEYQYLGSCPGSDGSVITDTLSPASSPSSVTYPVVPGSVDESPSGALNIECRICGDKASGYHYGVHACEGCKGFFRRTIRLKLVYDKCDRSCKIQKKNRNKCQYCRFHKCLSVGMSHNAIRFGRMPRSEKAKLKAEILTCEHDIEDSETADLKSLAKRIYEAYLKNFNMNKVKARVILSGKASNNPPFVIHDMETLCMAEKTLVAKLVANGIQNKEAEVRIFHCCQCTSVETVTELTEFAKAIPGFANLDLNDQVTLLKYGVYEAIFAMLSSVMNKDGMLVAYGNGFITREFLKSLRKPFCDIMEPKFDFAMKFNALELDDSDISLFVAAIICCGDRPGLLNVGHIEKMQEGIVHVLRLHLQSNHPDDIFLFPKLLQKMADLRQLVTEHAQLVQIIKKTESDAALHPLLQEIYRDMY
Method in brief: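 COS-1 cells were transfected with GAL4-DBD–PPARα-LBD, a 5×UAS luciferase reporter and a Renilla control. After 6 h, cells were treated with 0, 25 or 50 μM test compound or pirinixic acid in 0.1% DMSO (final) for 18 h. Dual-luciferase read-out, firefly/Renilla ratio, normalized to DMSO control and GAL4.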

[5] = biological target: T3, Peroxisome proliferator-activated receptor gamma (Homo sapiens, UniProt P37231); test: Agonist activity at full length human FLAG-tagged GAL4-DBD fused PPARgamma LBD (205 to 505 residues) expressed in COS1 cells measured after 18 hrs by dual luciferase reporter gene assay; type: cell-based
T3 sequence (P37231 whole entry): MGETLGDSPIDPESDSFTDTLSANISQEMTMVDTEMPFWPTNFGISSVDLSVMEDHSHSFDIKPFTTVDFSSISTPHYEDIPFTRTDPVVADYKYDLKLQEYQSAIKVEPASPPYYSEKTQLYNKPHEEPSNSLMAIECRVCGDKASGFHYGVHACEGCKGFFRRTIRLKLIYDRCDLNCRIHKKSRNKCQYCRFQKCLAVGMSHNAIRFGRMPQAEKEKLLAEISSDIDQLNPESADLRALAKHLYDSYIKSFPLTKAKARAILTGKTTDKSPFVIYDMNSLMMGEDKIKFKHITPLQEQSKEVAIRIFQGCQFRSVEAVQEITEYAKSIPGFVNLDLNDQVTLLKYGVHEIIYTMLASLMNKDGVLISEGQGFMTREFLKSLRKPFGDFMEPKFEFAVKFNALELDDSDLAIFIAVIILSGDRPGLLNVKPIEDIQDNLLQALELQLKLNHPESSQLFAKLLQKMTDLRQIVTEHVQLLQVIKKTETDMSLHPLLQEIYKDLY
Method in brief: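 Dose-response in COS-1 cells transfected with GAL4-DBD–human PPARα or PPARγ LBD, a 5×UAS-SV40 firefly reporter and pRL-CMV. Cells were treated with increasing concentrations in 0.1% DMSO (final) 6 h post-transfection, then for 18 h. Firefly/Renilla ratio, normalized to GAL4-only activity. EC50 was taken from a sigmoidal dose-response fit. At least three independent transfections in quadruplicate.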

SGBS [6] = test: Upregulation of FABP4 gene expression in human preadipocyte derived from Simpson-Golabi-Behmel syndrome (SGBS) patient at 25 uM measured for 12 days by qRT-PCR analysis; type: functional, cell-based; method in brief: as §1

**Q.** How did the Activity (SGBS [1]) turn out when `CCCCCCCc1cc(CCCCCC(=O)O)no1` was run?
**A.** The Activity was “Active”.

**Q.** What about the Activity (SGBS [2]) of the same compound?
**A.** Its Activity is “Active”.

**Q.** What about the Activity [3] of the same compound?
**A.** The Activity was “Active”.

**Q.** And the fold change (FC) [4]?
**A.** Its fold change (FC) is 2.5.

**Q.** And the EC50 [5]?
**A.** The EC50 was 2 mM.

**Q.** What about the Activity (SGBS [6]) of the same compound?
**A.** The Activity was “Active”.
